ChEMBL document CHEMBL4325893, “Synthesis and antibacterial profiles of targeted triclosan derivatives” (2019)
In brackets after ≈: the same amount, converted by molar mass.

How the values were obtained:
Citrobacter freundii [1] = test: Antibacterial activity against Citrobacter freundii 8090 after 18 hrs; type: functional; conditions: Citrobacter freundii, 8090, 18 h
Outline: (§1)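 Broth microdilution in Nutrient Broth No. 2; stocks in ethanol diluted to 0.01–128 µg/ml (triclosan) or 0.25–256 µg/ml (glycosides). Overnight 37 °C NB2 cultures diluted 1 in 10^4 in saline and added to the dilutions. Incubation at 37 °C with agitation, OD read every 15 min; MIC is the lowest concentration preventing any OD rise after 18 h.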

Citrobacter freundii [2] = test: Antibacterial activity against Citrobacter freundii OCC 851 after 18 hrs; type: functional; conditions: OCC 851, 18 h; outline: as §1
Escherichia coli [3] = test: Antibacterial activity against Escherichia coli 700728 after 18 hrs; type: functional; conditions: Escherichia coli, 700728, 18 h; outline: as §1
Staphylococcus aureus [4] = test: Antibacterial activity against Staphylococcus aureus ATCC 29213 after 18 hrs; type: functional; conditions: ATCC 29213, 18 h; outline: as §1
Proteus mirabilis = test: Antibacterial activity against Proteus mirabilis ATCC 12453 after 18 hrs; type: functional; conditions: ATCC 12453, 18 h; outline: as §1
Klebsiella pneumoniae = test: Antibacterial activity against Klebsiella pneumoniae ATCC 13883 after 18 hrs; type: functional; conditions: ATCC 13883, 18 h; outline: as §1
Streptococcus viridans = test: Antibacterial activity against Streptococcus viridans OCC 234 after 18 hrs; type: functional; conditions: OCC 234, 18 h
Outline: (§2)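 Broth microdilution in Nutrient Broth No. 2. Ethanol stocks were diluted in broth to 0.01–128 µg/ml for triclosan and 0.25–256 µg/ml for glycosides. Overnight 37°C NB2 cultures were diluted 1 in 10^4 in saline and added to the wells. Plates were incubated at 37°C with OD read every 15 min after agitation. MIC was the lowest concentration giving no OD increase at 18 h.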

Salmonella enteritidis = test: Antibacterial activity against Salmonella enterica subspecies enterica serotype Enteritidis 13076 after 18 hrs; type: functional, Salmonella enterica subsp. enterica serovar Enteritidis; conditions: Salmonella enterica, 13076, 18 h; outline: as §1
Streptococcus pneumoniae = test: Antibacterial activity against Streptococcus pneumoniae 6305 after 18 hrs; type: functional; conditions: Streptococcus pneumoniae, 6305, 18 h; outline: as §2
Escherichia coli [5] = test: Antibacterial activity against Escherichia coli OCC 122 after 18 hrs; type: functional; conditions: OCC 122, 18 h; outline: as §1
Pseudomonas aeruginosa = test: Antibacterial activity against Pseudomonas aeruginosa ATCC 27853 after 18 hrs; type: functional; conditions: ATCC 27853, 18 h; outline: as §1
Escherichia coli [6] = test: Antibacterial activity against Escherichia coli ATCC 8739 after 18 hrs; type: functional; conditions: ATCC 8739, 18 h; outline: as §1
[7] = Antibacterial activity against Enterobacter cloacae ATCC 13047 after 18 hrs; type: functional, Enterobacter cloacae subsp. cloacae; conditions: ATCC 13047, 18 h; outline: as §1
Escherichia coli [8] = test: Antibacterial activity against Escherichia coli ATCC 11775 after 18 hrs; type: functional; outline: as §1
Streptococcus pyogenes = test: Antibacterial activity against Streptococcus pyogenes ATCC 19615 after 18 hrs; type: functional; conditions: ATCC 19615, 18 h; outline: as §2
Streptococcus agalactiae = test: Antibacterial activity against Streptococcus agalactiae OCC 182 after 18 hrs; type: functional; conditions: OCC 182, 18 h; outline: as §2
Escherichia coli [9] = test: Antibacterial activity against Escherichia coli NCTC 13216 after 18 hrs; type: functional; conditions: NCTC 13216, 18 h; outline: as §1
[10] = Antibacterial activity against Salmonella enterica subspecies enterica serotype Indiana OCC 597 after 18 hrs; type: functional, Salmonella enterica subsp. enterica serovar Indiana; conditions: OCC 597, 18 h; outline: as §1
Proteus vulgaris = test: Antibacterial activity against Proteus vulgaris OCC 195 after 18 hrs; type: functional; conditions: OCC 195, 18 h; outline: as §1
Salmonella typhimurium = test: Antibacterial activity against Salmonella enterica subspecies enterica serotype typhimurium ATCC 14028 after 18 hrs; type: functional, Salmonella enterica subsp. enterica serovar Typhimurium; conditions: ATCC 14028, 18 h; outline: as §1
Escherichia coli [11] = test: Antibacterial activity against Escherichia coli ATCC 10536 after 18 hrs; type: functional; conditions: ATCC 10536, 18 h; outline: as §1
[12] = test system: Staphylococcus epidermidis; test: Antibacterial activity against Staphylococcus epidermidis ATCC 12228 after 18 hrs; type: functional; conditions: ATCC 12228, 18 h; outline: as §1
Staphylococcus aureus [13] = test: Antibacterial activity against Staphylococcus aureus ATCC 9144 after 18 hrs; type: functional; conditions: ATCC 9144, 18 h; outline: as §1
[14] = Antibacterial activity against Salmonella enterica subspecies enterica serotype Pullorum OCC 273 after 18 hrs; type: functional, Salmonella enterica subsp. enterica serovar Pullorum; conditions: OCC 273, 18 h; outline: as §1
[15] = Antibacterial activity against Salmonella enterica subspecies enterica serotype Virchow NCTC 5742 after 18 hrs; type: functional, Salmonella enterica subsp. enterica serovar Virchow; conditions: NCTC 5742, 18 h; outline: as §1
Enterococcus faecium = test: Antibacterial activity against Enterococcus faecium ATCC 19434 after 18 hrs; type: functional; conditions: ATCC 19434, 18 h; outline: as §1
[16] = test system: Staphylococcus saprophyticus; test: Antibacterial activity against Staphylococcus saprophyticus ATCC 15305 after 18 hrs; type: functional; conditions: ATCC 15305, 18 h; outline: as §2
[17] = test system: Salmonella enterica subsp. enterica serovar Abony; test: Antibacterial activity against Salmonella enterica subspecies enterica serotype Abony NCTC 6017 after 18 hrs; type: functional; conditions: NCTC 6017, 18 h; outline: as §1

Compound `O[C@@H]1[C@@H](Oc2cc(Cl)ccc2Oc2ccc(Cl)cc2Cl)OC[C@@H](O)[C@H]1O` has an MIC (Citrobacter freundii [1]) of 8 µg/mL (≈ 19 µM), an MIC (Citrobacter freundii [2]) of 8 µg/mL (≈ 19 µM) and an MIC (Escherichia coli [3]) of 0.5 to 4 µg/mL (≈ 1.19 to 9.49 µM). The MIC (Staphylococcus aureus [4]) was 0.5 µg/mL (≈ 1.19 µM), the MIC (Proteus mirabilis) was 4 µg/mL (≈ 9.49 µM) and the MIC (Klebsiella pneumoniae) was 0.5 µg/mL (≈ 1.19 µM). The MIC (Streptococcus viridans) was 128 µg/mL (≈ 304 µM), the MIC (Salmonella enteritidis) was 2 to 8 µg/mL (≈ 4.74 to 19 µM) and the MIC (Streptococcus pneumoniae) was 64 µg/mL (≈ 152 µM). The MIC (Escherichia coli [5]) was 0.5 to 4 µg/mL (≈ 1.19 to 9.49 µM), the MIC (Pseudomonas aeruginosa) was > 256 µg/mL and the MIC (Escherichia coli [6]) was 0.5 to 4 µg/mL (≈ 1.19 to 9.49 µM). It also gave an MIC [7] of 0.5 µg/mL (≈ 1.19 µM), an MIC (Escherichia coli [8]) of 0.5 to 4 µg/mL (≈ 1.19 to 9.49 µM) and an MIC (Streptococcus pyogenes) of 16 µg/mL (≈ 37.9 µM). It also gave an MIC (Streptococcus agalactiae) of 128 µg/mL (≈ 304 µM), an MIC (Escherichia coli [9]) of 0.5 to 4 µg/mL (≈ 1.19 to 9.49 µM) and an MIC [10] of 2 to 8 µg/mL (≈ 4.74 to 19 µM). It also gave an MIC (Proteus vulgaris) of 16 µg/mL (≈ 37.9 µM), an MIC (Salmonella typhimurium) of 2 to 8 µg/mL (≈ 4.74 to 19 µM) and an MIC (Escherichia coli [11]) of 0.5 to 4 µg/mL (≈ 1.19 to 9.49 µM). It also gave an MIC [12] of 0.5 µg/mL (≈ 1.19 µM), an MIC (Staphylococcus aureus [13]) of 0.5 µg/mL (≈ 1.19 µM) and an MIC [14] of 2 to 8 µg/mL (≈ 4.74 to 19 µM). It also gave an MIC [15] of 2 to 8 µg/mL (≈ 4.74 to 19 µM), an MIC (Enterococcus faecium) of 256 µg/mL (≈ 607 µM) and an MIC [16] of 8 µg/mL (≈ 19 µM). It also gave an MIC [17] of 2 to 8 µg/mL (≈ 4.74 to 19 µM).
